Six compounds from ChEMBL document CHEMBL1145155, “Synthesis and identification of [1,3,5]triazine-pyridine biheteroaryl as a novel series of potent cyclin-dependent kinase inhibitors” (J Med Chem, 2005) can be followed below.

For assay [1], the target named is Vascular endothelial growth factor receptor 2 (Homo sapiens, UniProt P35968). Put plainly: Inhibition of vascular endothelial growth factor receptor 2.
In the next assay the test system is HeLa. The assay can be described thus: Inhibitory concentration of compound against growth of HeLa cells. The note with it: Homo sapiens.
The subject of another assay is A-375. Put plainly: Inhibitory concentration of compound against growth of A-375 cells. As to conditions: Homo sapiens.
Assay [2] deals with Cyclin-dependent kinase 4/cyclin D1 (Homo sapiens, UniProt P11802). Put plainly: Inhibition of CDK4/cyclin D1. Type of assay: protein-complex assay. In short, it runs like this:
(§1)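 Incubated 1 h at 30 °C on a streptavidin-coated plate, stopped by washing with PBS containing 100 mM EDTA, then scintillation counted. Conditions varied slightly by kinase. IC50 was derived by linear regression of % inhibition versus untreated controls.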

For assay [3], the target named is Mitogen-activated protein kinase 1 (Homo sapiens, UniProt P28482). Put plainly: Inhibition of ERK 2.
A short description of assay [4]: Inhibitory concentration of compound against growth of MES SA/Dx 5 cells (high p glycoprotein). The note with it: Homo sapiens, MES-SA/Dx5.
Another assay concerns HCT-116. Put plainly: Inhibitory concentration of compound against growth of HCT116 cells. The note with it: Homo sapiens.
The target of a further assay is Casein kinase II (Homo sapiens, UniProt P19784+P67870+P68400). The assay can be described thus: Inhibition of Casein kinase II. Type of assay: protein-complex assay.
Assay [5] in a line: Inhibition of Protein kinase C gamma.
Assay [6] has as its target Fibroblast growth factor receptor 2 (Homo sapiens, UniProt P21802). The assay can be described thus: Inhibition of Fibroblast growth factor receptor 2.
In another assay the test system is U-937. The assay can be described thus: Inhibitory concentration of compound against growth of U-937 cells. The note with it: Homo sapiens.
Assay [7] addresses Cyclin-dependent kinase 2/cyclin A (Homo sapiens, UniProt P24941). The assay can be described thus: Inhibitory concentration of compound against CDK2/cyclin A. Type of assay: protein-complex assay.
Assay [8] has as its target T1, Cyclin-dependent kinase 1 (Homo sapiens, UniProt P06493). The assay can be described thus: Inhibition of cyclin dependent kinase CDK1. An outline of the steps: as §1
Assay [9] has as its target Cyclin-dependent kinase 5/CDK5 activator 1 (Homo sapiens, UniProt Q00535).
Assay [10] concerns the target Cyclin-dependent kinase 7/ cyclin H (Homo sapiens, UniProt P50613). Put plainly: Inhibition of CDK7/cyclin H. Type of assay: protein-complex assay. An outline of the steps:
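Run by Upstate Biotech as a contract panel: kinase phosphorylation of an appropriate peptide/protein substrate with 100 μM ATP, under conditions linear with time. IC50 is the average of two separate determinations.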

Assay [11] in a line: Inhibition of [Ca(2+)]/Calmodulin dependent kinase.
A short description of assay [12]: Inhibitory concentration of compound against growth of MES SA cells (low p glycoprotein). As to conditions: Homo sapiens.
For assay [13], the target named is Cyclin-dependent kinase 1/cyclin B (Homo sapiens, UniProt P06493). The assay can be described thus: Inhibition of Cyclin-dependent kinase 1-cyclin B. The class given is protein-complex assay.
The nature of assay [14]: Inhibition of Glycogen synthase kinase-3 beta.
A further assay has as its target CDK6/cyclin D3 (Homo sapiens, UniProt Q00534). Put plainly: Inhibition of CDK6/cyclin D3. The class given is protein-complex assay. In short, it runs like this: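 Run in an external kinase panel. Kinase phosphorylation of the appropriate peptide/protein substrate was measured with 100 μM ATP, under conditions linear with time. IC50 is the average of two separate determinations.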

The target in assay [15] is RAC-beta serine/threonine-protein kinase (Homo sapiens, UniProt P31751). The assay can be described thus: Inhibition of PKB beta.
Assay [16] addresses T1, Cyclin-dependent kinase 1. Put plainly: Inhibition of cyclin dependent kinase (CDK1). An outline of the steps:
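Radiometric FlashPlate assay: biotinylated peptide substrate at 0.025 μM with 33P-γ-ATP plus 10 μM ATP in 50 mM Tris-HCl pH 8, 10 mM MgCl2, 0.1 mM Na3VO4, 1 mM DTT. Incubated 1 h at 30 °C, stopped by PBS/100 mM EDTA wash, then scintillation counted. Inhibition is relative to untreated controls; IC50 from linear regression of percent inhibition. Conditions varied slightly per kinase.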

pIC50: −log10 of the molar value.

As to `OCCCNc1cncc(-c2ncnc(Nc3ccc(N4CCOCC4)cc3)n2)c1`, the pIC50 in assay [1] was 5.30.
Turning to `OCCCNc1cc(-c2ncnc(Nc3cccc(Cl)c3)n2)ccn1`, the pIC50 with HeLa was 7.48; in the assay on A-375, 7.55; in assay [2], 6.51; in [3], less than 5.00; in assay [4] it was 6.63; in the assay on HCT-116, 7.64. Further, the pIC50 against Casein kinase II was less than 5.00; in assay [5], less than 5.00; in [6], less than 5.00; in the assay with U-937, 7.51; in [7], 8.15; in assay [8], 7.68. Moreover, the pIC50 in assay [9] is 8.52; in [10], 6.90; in assay [11] it was less than 5.00; in assay [12], 6.64; in assay [13], 7.68; in assay [14], 7.70. The pIC50 against CDK6/cyclin D3 is 6.45; in assay [15] it was less than 5.00.
As to `Nc1nc(Nc2cccc(Cl)c2)nc(-c2ccnc(NCCCO)c2)n1`, the values for the pIC50 in assay [1] and in [16] were 5.97 and 5.96, respectively.
On to `OCCCNc1cncc(-c2ncnc(Nc3cccc(Cl)c3)n2)n1`, for which, in assay [1], the pIC50 was less than 5.00.
`OCCCNc1cncc(-c2ncnc(Nc3cccc(Cl)c3)n2)c1`: the pIC50 in [1] is 5.70; in assay [16] it was 7.22.
On to `OCCCNc1cncc(-c2ncnc(Nc3ccc4c(c3)OCCO4)n2)c1`, for which the pIC50 in assay [1] is 5.38; in [16], 6.46.

Broadly, the pIC50 is −log10 of the IC50, conventionally taken in molar units. High values mean a small IC50, low ones a large IC50.
